Measured values as given in ChEMBL document CHEMBL1687807, “Effect of N-1/c-8 ring fusion and C-7 ring structure on fluoroquinolone lethality” (2010).
≈ marks a conversion by molar mass, not a printed value.

What was measured:
Type in all cases: functional
Escherichia coli [1] = assay: Ratio of LD99 for Escherichia coli K-12 DM4100 to MIC for Escherichia coli K-12 DM4100
Procedure, shortened: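 MIC: 10^4 to 10^5 cells/ml incubated at 37°C in LB broth with serial 2-fold quinolone dilutions. Lethality: midlog cultures grown aerobically at 37°C and exposed to quinolone for 2 h, then plated on drug-free agar overnight for CFU. Survival is expressed as percent of CFU at drug addition.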

Escherichia coli [2] = assay: Bacteriostatic activity against Escherichia coli K-12 DM4100
Procedure, shortened: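 MIC by broth dilution: E. coli K-12 DM4100 at 10^4 to 10^5 cells/ml in LB liquid medium with serial 2-fold dilutions of quinolone, incubated at 37°C. Drug stock dilutions made in sterile distilled water.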

Escherichia coli [3] = assay: Bactericidal activity against Escherichia coli K-12 DM4100 after 2 hrs in presence of protein synthesis inhibitor chloramphenicol treated 10 mins before compound challenge
Procedure, shortened: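 Midlog E. coli grown aerobically at 37°C in LB. Chloramphenicol added to 20 μg/ml 10 min before quinolone, then 2 h further incubation. Cells diluted in growth medium and plated on drug-free agar, then incubated overnight at 37°C for CFU counts. Percent survival is relative to CFU at quinolone addition.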

SMILES	Ratio (Escherichia coli [1])	MIC (Escherichia coli [2]) [µg/mL]	LD99 (Escherichia coli [3]) [µg/mL]
CCC1CN(c2c(F)cc3c(=O)c(C(=O)O)cn(C4CC4)c3c2OC)CCN1 (stereo not given)	5	0.16 (≈ 0.411 µM)	0.8
COc1c(N2CCNCC2)c(F)cc2c(=O)c(C(=O)O)cn(C3CC3)c12	1.3	0.031 (≈ 0.0858 µM)	0.04
CCN1CCN(c2c(F)cc3c(=O)c(C(=O)O)cn4c3c2OC[C@@H]4C)CC1	2	0.75 (≈ 2 µM)	1.5
CCC1CN(c2c(F)cc3c(=O)c(C(=O)O)cn4c3c2OC[C@@H]4C)CCN1 (stereo not given in full)	2	0.25 (≈ 0.666 µM)	0.5
CC1CN(c2c(F)cc3c(=O)c(C(=O)O)cn4c3c2OC[C@@H]4C)CCN1 (stereo not given in full)	2.4	0.31 (≈ 0.858 µM)	0.74
CCN1CCN(c2c(F)cc3c(=O)c(C(=O)O)cn(C4CC4)c3c2OC)CC1	1.4	0.1 (≈ 0.257 µM)	0.14
COc1c(N2CCN(C)CC2)c(F)cc2c(=O)c(C(=O)O)cn(C3CC3)c12	3.2	0.062 (≈ 0.165 µM)	0.2
C[C@H]1COc2c(N3C[C@@H]4CCCN[C@@H]4C3)c(F)cc3c(=O)c(C(=O)O)cn1c23	2	0.125 (≈ 0.323 µM)	0.25
COc1c(N2CCNC(C)C2)c(F)cc2c(=O)c(C(=O)O)cn(C3CC3)c12 (stereo not given) [GATIFLOXACIN]	5	0.04 (≈ 0.107 µM)	0.2
C[C@H]1COc2c(N3CCN(C)CC3)c(F)cc3c(=O)c(C(=O)O)cn1c23.C[C@H]1COc2c(N3CCN(C)CC3)c(F)cc3c(=O)c(C(=O)O)cn1c23.O [LEVOFLOXACIN]	4	0.2	0.8
CN1CCN(c2c(F)cc3c(=O)c(C(=O)O)cn4c3c2OCN4C)CC1 [MARBOFLOXACIN]	3	0.02 (≈ 0.0552 µM)	0.06
COc1c(N2C[C@@H]3CCCN[C@@H]3C2)c(F)cc2c(=O)c(C(=O)O)cn(C3CC3)c12 [MOXIFLOXACIN]	4	0.125 (≈ 0.311 µM)	0.5
C[C@H]1COc2c(N3CCNCC3)c(F)cc3c(=O)c(C(=O)O)cn1c23 [N-DESMETHYL LEVOFLOXACIN]	1.2	1 (≈ 2.88 µM)	1.2
C[C@H]1COc2c(C3(N)CC3)c(F)cc3c(=O)c(C(=O)O)cn1c23 [PAZUFLOXACIN]	4	0.02 (≈ 0.0628 µM)	0.08
CN1CCN(c2c(F)cc3c(=O)c(C(=O)O)cn4c3c2SCC4)CC1 [RUFLOXACIN]	7	1 (≈ 2.75 µM)	7
